Columns and labels:
[1] = test system: K562; assay: Cytotoxicity against human K562 cells assessed as cell viability after 72 hrs by CCK8 assay; type: functional, cell-based; conditions: K562, 72 h
Procedure, shortened: (§1)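 Cells grown in RPMI or DMEM with 10% FBS and 1% penicillin/streptomycin at 37 °C, 5% CO2. Seeded at 400-800 cells/well in 384-well plates, treated with a range of compound concentrations or solvent control for 72 h. CCK8 reagent added, absorbance read at 450 nm; IC50 from dose-response curves. Taxol positive control.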

[2] = test system: MOLT-4; assay: Cytotoxicity against human MOLT4 cells assessed as cell viability after 72 hrs by CCK8 assay; type: functional, cell-based; conditions: MOLT-4, 72 h; procedure, shortened: as §1
[3] = Cytotoxicity against human U937 cells assessed as cell viability after 72 hrs by CCK8 assay; type: functional, cell-based; conditions: U-937, 72 h; procedure, shortened: as §1
[4] = test system: MCF7; assay: Cytotoxicity against human MCF7 cells assessed as cell viability after 72 hrs by CCK8 assay; type: functional, cell-based; conditions: MCF7, 72 h; procedure, shortened: as §1
[5] = test system: HeLa; assay: Cytotoxicity against human HeLa cells assessed as cell viability after 72 hrs by CCK8 assay; type: functional, cell-based; procedure, shortened: as §1
[6] = test system: DU-145; assay: Cytotoxicity against human DU145 cells assessed as cell viability after 72 hrs by CCK8 assay; type: functional, cell-based; conditions: DU-145, 72 h; procedure, shortened: as §1
[7] = test system: A549; assay: Cytotoxicity against human A549 cells assessed as cell viability after 72 hrs by CCK8 assay; type: functional, cell-based; conditions: A549, 72 h; procedure, shortened: as §1
[8] = Cytotoxicity against human SGC7901 cells assessed as cell viability after 72 hrs by CCK8 assay; type: functional, cell-based; conditions: SGC-7901, 72 h; procedure, shortened: as §1
[9] = test system: NCI-H1975; assay: Cytotoxicity against human NCI-H1975 cells assessed as cell viability after 72 hrs by CCK8 assay; type: functional, cell-based; conditions: NCI-H1975, 72 h; procedure, shortened: as §1
[10] = Cytotoxicity against human HL60 cells assessed as cell viability after 72 hrs by CCK8 assay; type: functional, cell-based; conditions: HL-60, 72 h; procedure, shortened: as §1
[11] = test system: HEK-293T; assay: Cytotoxicity against human 293T cells after 44 hrs by MTT assay; type: cell-based
Procedure, shortened: (§2)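 Cells cultured in 88% DMEM, 12% FBS, 100 units/mL penicillin and streptomycin. Seeded at 2 × 10^5 cells/mL, 24 h at 37 °C in 5% CO2, then medium replaced with compound in growth medium at 80, 40, 20, 10 and 5 concentrations for 44 h. MTT (5 mg/mL) added for a further 4 h; absorbance at 490 nm. Untreated cells as negative control, Taxol positive control.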

[12] = Cytotoxicity against human LX2 cells after 44 hrs by MTT assay; type: cell-based; conditions: LX-2, 44 h; procedure, shortened: as §2
[13] = molecular target: T1, Prostaglandin G/H synthase 1 (Ovis aries, UniProt P05979); assay: Inhibition of ovine COX1 using fluorometric substrate after 15 mins
T1 sequence (P05979 whole entry): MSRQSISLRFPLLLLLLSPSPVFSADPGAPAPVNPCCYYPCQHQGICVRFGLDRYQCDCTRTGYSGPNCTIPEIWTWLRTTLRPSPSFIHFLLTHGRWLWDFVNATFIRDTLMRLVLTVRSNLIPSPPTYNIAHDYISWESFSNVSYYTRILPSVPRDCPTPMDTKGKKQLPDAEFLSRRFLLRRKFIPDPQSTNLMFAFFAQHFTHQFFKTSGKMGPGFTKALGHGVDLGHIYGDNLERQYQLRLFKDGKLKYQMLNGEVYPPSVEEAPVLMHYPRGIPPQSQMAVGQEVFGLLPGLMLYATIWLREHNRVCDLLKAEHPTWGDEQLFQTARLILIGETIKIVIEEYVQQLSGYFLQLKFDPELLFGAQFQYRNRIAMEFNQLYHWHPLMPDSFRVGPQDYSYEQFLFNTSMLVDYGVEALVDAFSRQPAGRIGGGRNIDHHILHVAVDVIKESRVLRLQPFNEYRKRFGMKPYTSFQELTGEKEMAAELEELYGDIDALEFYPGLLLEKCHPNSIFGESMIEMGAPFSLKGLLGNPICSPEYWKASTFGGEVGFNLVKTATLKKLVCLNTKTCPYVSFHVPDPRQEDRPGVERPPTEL

[14] = molecular target: T2, Prostaglandin G/H synthase 2 (Homo sapiens, UniProt P35354)
T2 sequence (P35354 whole entry): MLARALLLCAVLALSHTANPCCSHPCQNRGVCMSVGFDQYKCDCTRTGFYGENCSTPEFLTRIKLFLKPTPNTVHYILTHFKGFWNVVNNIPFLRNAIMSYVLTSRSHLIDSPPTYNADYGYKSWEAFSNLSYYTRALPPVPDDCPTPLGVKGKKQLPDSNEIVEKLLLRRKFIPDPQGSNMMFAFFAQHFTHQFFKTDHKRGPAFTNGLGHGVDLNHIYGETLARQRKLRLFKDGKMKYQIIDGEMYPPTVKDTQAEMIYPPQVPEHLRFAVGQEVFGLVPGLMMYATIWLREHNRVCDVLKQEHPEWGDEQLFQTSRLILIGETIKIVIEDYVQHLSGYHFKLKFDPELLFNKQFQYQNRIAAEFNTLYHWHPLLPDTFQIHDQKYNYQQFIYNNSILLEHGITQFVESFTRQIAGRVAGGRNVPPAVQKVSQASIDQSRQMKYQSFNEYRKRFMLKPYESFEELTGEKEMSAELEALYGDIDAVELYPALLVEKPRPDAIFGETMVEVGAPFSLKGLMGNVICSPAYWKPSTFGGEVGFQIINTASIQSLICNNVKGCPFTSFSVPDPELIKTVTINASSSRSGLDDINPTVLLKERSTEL

SMILES	IC50 [13] [µM]	IC50 [14] [µM]	IC50 [1] [µM]	IC50 [2] [µM]	IC50 [3] [µM]	IC50 [4] [µM]	IC50 [5] [µM]	IC50 [6] [µM]	IC50 [7] [µM]	IC50 [8] [µM]	IC50 [9] [µM]	IC50 [10] [µM]	IC50 [11] [µM]	IC50 [12] [µM]
C/C=C(\C)C(=O)O[C@@H]1[C@@H](C)[C@@]2(O)[C@@H](C=C(CO)C[C@]3(O)C(=O)C(C)=C[C@@H]23)[C@@H]2C(C)(C)[C@]12OC(=O)C(C)C	> 50	> 50	4.4	1.1	5.5	> 50	9.2	1.1	32	43	10	1.2	171	> 500
CC(=O)O[C@H]1C(=O)[C@@]2(C)[C@H]([C@H](OC(=O)c3ccccc3)[C@]3(O)C[C@H](OC(=O)[C@H](O)[C@@H](NC(=O)c4ccccc4)c4ccccc4)C(C)=C1C3(C)C)[C@]1(OC(C)=O)CO[C@@H]1C[C@@H]2O [PACLITAXEL]			0.0052	0.0022	0.0025	0.0062		0.0034		0.0051	0.0077	0.0018		
CCC(C)C(=O)O[C@@]12[C@H](O)[C@@H](C)[C@]3(O)[C@@H]4C=C(C)C(=O)[C@@H]4CC(CO)=C[C@H]3[C@@H]1C2(C)C (stereo partly drawn)	> 50	> 50	8	9.9	18	24	10	10	4.5	5.4	3.3	9.8	191	> 500
C/C=C(\C)C(=O)O[C@@H]1[C@@H](C)[C@@]2(O)[C@@H](C=C(CO)C[C@]3(O)C(=O)C(C)=C[C@@H]23)[C@@H]2C(C)(C)[C@]12OC(=O)C(C)CC (stereo partly drawn)	> 50	> 50	2.2	1	2.6		10	5			10	1.2	157	> 500

Further lines, with some results ahead:

IC50 [13] [µM]	IC50 [14] [µM]	SMILES	IC50 [1] [µM]	IC50 [2] [µM]	IC50 [3] [µM]	IC50 [4] [µM]	IC50 [5] [µM]	IC50 [6] [µM]	IC50 [7] [µM]	IC50 [8] [µM]	IC50 [9] [µM]	IC50 [10] [µM]	IC50 [11] [µM]	IC50 [12] [µM]
> 50	> 50	C/C=C(\C)C(=O)O[C@@H]1[C@@H](C)[C@@]2(O)[C@@H](C(=O)C(CO)=C[C@]3(O)C(=O)C(C)=C[C@@H]23)[C@@H]2C(C)(C)[C@]12OC(=O)C(C)CC (stereo partly drawn)	17	4.8	21	20	5	10	19	23	10	10	455	> 500
0.14	8.5	CCC(C)C(=O)O[C@@]12[C@H](OC(=O)c3ccccc3)[C@@H](C)[C@@]3(O)[C@@H](C=C(CO)C[C@]4(O)C(=O)C(C)=C[C@@H]34)[C@@H]1C2(C)C (stereo partly drawn)	15	12	17	20	4.6	4.3	6.9	10	3.3	6.8	420	> 500
> 50	> 50	CCC(C)C(=O)O[C@@]12[C@H](OC(C)=O)[C@@H](C)[C@@]3(O)[C@@H](C(=O)C(CO)=C[C@]4(O)C(=O)C(C)=C[C@@H]34)[C@@H]1C2(C)C (stereo partly drawn)	7.2	10	14	> 50	10	11	> 50	> 50	10	9.9	147	352
> 50	> 50	CC(=O)O[C@@H]1[C@@H](C)[C@@]2(O)[C@@H](C=C(CO)C[C@]3(O)C(=O)C(C)=C[C@@H]23)[C@@H]2C(C)(C)[C@]12OC(=O)C(C)C	4	2.4	6.8	13	3.9	7.2	5.8	13	10	12	292	> 500

Reference: ChEMBL document CHEMBL3400051, “Five new phorbol esters with cytotoxic and selective anti-inflammatory activities from Croton tiglium” (Bioorg Med Chem Lett, 2015)
